Test results reported in ChEMBL document CHEMBL3734668, “Evaluation of small molecule SecA inhibitors against methicillin-resistant Staphylococcus aureus” (Bioorg Med Chem, 2015).
In brackets after ≈: the same amount, converted by molar mass. Activity calls are given as the source filed them. The calls are words filed in the database; no cut-off is given here.

Columns and labels:
Staphylococcus aureus [1] = assay: Bacteriostatic activity against Staphylococcus aureus Mu3 after 24 hrs; format: functional; conditions: Mu3, 24 h
Method in brief: (§1)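 Broth microdilution MIC per CLSI guidance in LB, 37 °C, shaking 250 rpm, 24 hr; run in triplicate in three separate experiments. MIC taken as lowest inhibitor concentration with no growth. Compounds from DMSO stocks; untreated controls carry equal DMSO.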

[2] = molecular target: T1, Protein translocase subunit SecA 1 (Staphylococcus aureus (strain NCTC 8325), UniProt O06446); assay: Inhibition of Staphylococcus aureus ATCC 35556 SecA1 expressed in Escherichia coli BL21-gammaDE3 assessed as reduction in intrinsic ATPase activity incubated for 3 hrs measured by malachite green colorimetric method
T1 sequence (O06446 whole entry): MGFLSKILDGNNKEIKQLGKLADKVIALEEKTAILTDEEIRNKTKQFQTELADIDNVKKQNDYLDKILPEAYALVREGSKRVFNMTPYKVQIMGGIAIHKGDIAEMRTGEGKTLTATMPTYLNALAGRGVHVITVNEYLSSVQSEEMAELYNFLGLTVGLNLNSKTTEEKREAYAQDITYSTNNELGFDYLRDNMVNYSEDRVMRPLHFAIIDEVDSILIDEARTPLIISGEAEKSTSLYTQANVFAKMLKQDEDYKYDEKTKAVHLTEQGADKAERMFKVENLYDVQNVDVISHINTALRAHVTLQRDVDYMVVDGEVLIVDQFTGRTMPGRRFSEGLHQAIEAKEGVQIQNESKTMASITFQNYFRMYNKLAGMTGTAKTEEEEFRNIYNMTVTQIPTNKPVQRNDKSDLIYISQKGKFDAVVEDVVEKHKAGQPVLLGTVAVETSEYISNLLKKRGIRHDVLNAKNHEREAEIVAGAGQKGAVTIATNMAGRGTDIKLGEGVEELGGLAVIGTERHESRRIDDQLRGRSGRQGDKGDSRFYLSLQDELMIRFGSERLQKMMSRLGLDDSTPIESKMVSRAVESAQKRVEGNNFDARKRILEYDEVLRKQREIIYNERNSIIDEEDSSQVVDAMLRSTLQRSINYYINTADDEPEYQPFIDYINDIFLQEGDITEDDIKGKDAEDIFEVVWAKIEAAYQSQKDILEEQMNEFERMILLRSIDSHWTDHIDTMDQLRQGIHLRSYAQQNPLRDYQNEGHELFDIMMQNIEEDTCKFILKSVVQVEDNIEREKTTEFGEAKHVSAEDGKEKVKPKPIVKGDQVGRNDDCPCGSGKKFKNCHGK

Staphylococcus aureus [3] = assay: Bacteriostatic activity against Staphylococcus aureus Newman after 24 hrs; format: functional; method in brief: as §1
[4] = molecular target: T2, Protein translocase subunit SecA 2 (Staphylococcus aureus (strain NCTC 8325), UniProt Q2FUW6); assay: Inhibition of Staphylococcus aureus ATCC 35556 SecA2 expressed in Escherichia coli BL21-gammaDE3 assessed as reduction in intrinsic ATPase activity incubated for 3 hrs measured by malachite green colorimetric method
T2 sequence (Q2FUW6 whole entry): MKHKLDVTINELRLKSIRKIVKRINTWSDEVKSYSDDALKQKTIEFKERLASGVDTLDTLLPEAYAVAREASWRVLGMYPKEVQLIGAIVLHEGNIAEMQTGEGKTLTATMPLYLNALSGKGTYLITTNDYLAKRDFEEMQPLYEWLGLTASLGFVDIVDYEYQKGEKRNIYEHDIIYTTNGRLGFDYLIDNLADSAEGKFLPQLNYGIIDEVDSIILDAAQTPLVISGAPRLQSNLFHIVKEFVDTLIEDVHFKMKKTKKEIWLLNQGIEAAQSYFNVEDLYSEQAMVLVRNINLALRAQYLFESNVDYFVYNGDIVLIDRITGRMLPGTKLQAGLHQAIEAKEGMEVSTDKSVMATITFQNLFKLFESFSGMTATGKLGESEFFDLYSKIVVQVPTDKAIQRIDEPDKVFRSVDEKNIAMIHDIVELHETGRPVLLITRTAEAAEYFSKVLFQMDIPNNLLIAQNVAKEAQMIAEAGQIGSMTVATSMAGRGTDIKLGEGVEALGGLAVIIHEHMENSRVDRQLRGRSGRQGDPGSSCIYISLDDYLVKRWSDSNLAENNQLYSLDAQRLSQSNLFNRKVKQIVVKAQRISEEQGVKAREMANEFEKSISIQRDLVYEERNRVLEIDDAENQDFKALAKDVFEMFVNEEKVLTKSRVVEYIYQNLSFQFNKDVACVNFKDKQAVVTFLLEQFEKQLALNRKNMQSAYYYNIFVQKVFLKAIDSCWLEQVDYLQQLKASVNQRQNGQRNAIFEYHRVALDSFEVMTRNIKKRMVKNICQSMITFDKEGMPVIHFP

Staphylococcus aureus [5] = assay: Bacteriostatic activity against Staphylococcus aureus N315 after 24 hrs; format: functional; conditions: N315, 24 h; method in brief: as §1
Staphylococcus aureus [6] = assay: Bacteriostatic activity against Staphylococcus aureus Mu50 after 24 hrs; format: functional; conditions: Mu50, 24 h
Method in brief: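 Broth microdilution per CLSI guidelines in LB. Inhibitor added to dilute early-log culture (OD600 ≈ 0.05), 37 °C, 250 rpm, 24 hrs. Run in triplicate in three separate experiments. MIC read as the lowest concentration with no growth.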

Staphylococcus aureus [7] = assay: Bacteriostatic activity against Staphylococcus aureus ATCC 6538 after 24 hrs; format: functional; conditions: ATCC 6538, 24 h
[8] = molecular target: T1, Protein translocase subunit SecA 1; assay: Inhibition of Staphylococcus aureus ATCC 35556 SecA1 liposomal ion channel activity in Xenopus laevis oocytes incubated for 3 hrs measured by recording ion current for 1 min; format: cell-based
Method in brief: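 Xenopus laevis oocytes injected at animal pole with 50 nl containing 120 ng liposomes, 120 ng SaSecA1, 14 ng proOmpA, 2 mM ATP, 1 mM Mg(OAc)2 plus varying inhibitor. Incubated 3 hr at 23 °C, then ion current recorded continuously 1 min.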

Staphylococcus aureus [9] = assay: Bacteriostatic activity against Staphylococcus aureus K2068 overexpressing MepA; format: functional; method in brief: as §1
Staphylococcus aureus [10] = assay: Bacteriostatic activity against NorA deficient Staphylococcus aureus K1758; format: functional; method in brief: as §1
Staphylococcus aureus [11] = assay: Bacteriostatic activity against Staphylococcus aureus K2361 overexpressing NorA; format: functional; method in brief: as §1
Staphylococcus aureus [12] = assay: Bacteriostatic activity against MepA deficient Staphylococcus aureus K2908; format: functional; method in brief: as §1
Staphylococcus aureus [13] = assay: Bacteriostatic activity against wild type Staphylococcus aureus 8325-4; format: functional; method in brief: as §1
[14] = molecular target: T3, Protein translocase subunit SecA 1 (Staphylococcus aureus (strain NCTC 8325)) (UniProt O06446); assay: Binding affinity to SecA1 in Staphylococcus aureus ATCC 6538 whole cell lysate incubated for 1 hr by Streptavidin-based pull down assay
T3 sequence (whole entry): T1 sequence (O06446 whole entry)
Method in brief: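 Lysate precleared on streptavidin magnetic beads (4 °C, 1 hr), then rolled ±400 μM biotinylated probe at 4 °C, 1 hr. Beads washed three times, boiled in SDS buffer; SaSecA1 detected by Western blot using cross-reacting EcSecA antibody.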

[15] = Inhibition of Escherichia coli SecA N68 mutant ATPase activity

Question: Which results are given for `Oc1ccc2c(c1)Oc1cc(O)ccc1C2C1CCCC1`?
Answer: MIC (Staphylococcus aureus [1]): 14 µg/mL (≈ 49.6 µM); IC50 [2]: 35 µM; MIC (Staphylococcus aureus [3]): 7 µg/mL (≈ 24.8 µM); IC50 [4]: 30 µM; MIC (Staphylococcus aureus [5]): 14 µg/mL (≈ 49.6 µM); MIC (Staphylococcus aureus [6]): 14 µg/mL (≈ 49.6 µM); MIC (Staphylococcus aureus [7]): 11 µg/mL (≈ 39 µM); IC50 [8]: 2 µM

Question: For `CCn1cc(C(=O)O)c(=O)c2cc(F)c(N3CCNCC3)cc21` [NORFLOXACIN], which MIC (Staphylococcus aureus [6]) is on record?
Answer: 250 µg/mL (≈ 783 µM)

Question: Which MIC (Staphylococcus aureus [6]) does the source give for `NC[C@H]1O[C@H](O[C@H]2[C@H](O)[C@@H](O[C@H]3O[C@H](CO)[C@@H](O)[C@H](N)[C@H]3O)[C@H](N)C[C@@H]2N)[C@H](O)[C@@H](O)[C@@H]1O` [KANAMYCIN] here?
Answer: 1000 µg/mL (≈ 2060 µM)

Question: With `CN(C)[C@@H]1C(O)=C(C(N)=O)C(=O)[C@@]2(O)C(O)=C3C(=O)c4c(O)cccc4[C@@](C)(O)[C@H]3C[C@@H]12` [TETRACYCLINE] as the compound, how does the MIC (Staphylococcus aureus [6]) read?
Answer: 63 µg/mL (≈ 142 µM)

Question: Which MIC (Staphylococcus aureus [6]) does the source give for `CO[C@H]1/C=C/O[C@@]2(C)Oc3c(C)c(O)c4c(O)c(c(/C=N/N5CCN(C)CC5)c(O)c4c3C2=O)NC(=O)/C(C)=C\C=C\[C@H](C)[C@H](O)[C@@H](C)[C@@H](O)[C@@H](C)[C@H](OC(C)=O)[C@@H]1C` [RIFAMPIN] here?
Answer: > 1000 µg/mL

Question: With `CN[C@@H](CC(C)C)C(=O)N[C@H]1C(=O)N[C@@H](CC(N)=O)C(=O)N[C@H]2C(=O)N[C@H]3C(=O)N[C@H](C(=O)N[C@@H](C(=O)O)c4cc(O)cc(O)c4-c4cc3ccc4O)[C@H](O)c3ccc(c(Cl)c3)Oc3cc2cc(c3O[C@H]2O[C@@H](CO)[C@H](O)[C@@H](O)[C@@H]2O[C@@H]2C[C@@](C)(N)[C@@H](O)[C@@H](C)O2)Oc2ccc(cc2Cl)[C@H]1O` as the compound, how does the MIC (Staphylococcus aureus [6]) read?
Answer: 8 µg/mL (≈ 5.52 µM)

Question: Which MIC (Staphylococcus aureus [9]) does the source give for `O=C([O-])c1c(Cl)c(Cl)c(Cl)c(Cl)c1-c1c2cc(I)c(=O)c(I)c-2oc2c(I)c([O-])c(I)cc12.[Na+].[Na+]` [ROSE BENGAL SODIUM] here?
Answer: 15 µg/mL

Question: And the MIC (Staphylococcus aureus [1])?
Answer: 59 µg/mL

Question: What about the MIC (Staphylococcus aureus [10]) of the same compound?
Answer: 22 µg/mL

Question: What about the MIC (Staphylococcus aureus [3]) of the same compound?
Answer: 51 µg/mL

Question: And the IC50 [4]?
Answer: 2 µM

Question: What about the MIC (Staphylococcus aureus [5]) of the same compound?
Answer: 21 µg/mL

Question: What about the MIC (Staphylococcus aureus [11]) of the same compound?
Answer: 35 µg/mL

Question: And the MIC (Staphylococcus aureus [12])?
Answer: 11 µg/mL

Question: And the MIC (Staphylococcus aureus [13])?
Answer: 13 µg/mL

Question: For `O=C(CCCC[C@@H]1SC[C@@H]2NC(=O)N[C@@H]21)NCCCCCCC1c2ccc(O)cc2Oc2cc(O)ccc21`, which Activity [14] is on record?
Answer: Active

Question: And the IC50 [15]?
Answer: 90 µM

Question: Which MIC (Staphylococcus aureus [6]) does the source give for `CC1(C)S[C@@H]2[C@H](NC(=O)[C@H](N)c3ccccc3)C(=O)N2[C@H]1C(=O)O` [AMPICILLIN] here?
Answer: 1000 µg/mL (≈ 2860 µM)

Question: Which MIC (Staphylococcus aureus [6]) does the source give for `CC[C@H]1OC(=O)[C@H](C)[C@@H](O[C@H]2C[C@@](C)(OC)[C@@H](O)[C@H](C)O2)[C@H](C)[C@@H](O[C@@H]2O[C@H](C)C[C@H](N(C)C)[C@H]2O)[C@](C)(O)C[C@@H](C)C(=O)[C@H](C)[C@@H](O)[C@]1(C)O` [ERYTHROMYCIN] here?
Answer: > 1250 µg/mL
